Source: ChEMBL document CHEMBL4251703, “Linker Variation and Structure-Activity Relationship Analyses of Carboxylic Acid-based Small Molecule STAT3 Inhibitors” (ACS Med Chem Lett, 2018)
Calls of active or inactive are those of the source. The rule behind the calls is not given here.

Tests used:
[1] = biological target: Signal transducer and activator of transcription 3 (Homo sapiens) (UniProt P40763); assay: Inhibition of STAT3 DNA binding activity in human MDA-MB-468 nuclear extract at 5 uM after 3 to 24 hrs by electrophoretic mobility shift assay
Summary of the method: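 MDA-MB-468 cells received 5 μM compound for 3 or 24 h. STAT3 DNA-binding in nuclear extracts of equal total protein was then analysed by EMSA.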

[2] = biological target: Signal transducer and activator of transcription 3 (Homo sapiens) (UniProt P40763); assay: Inhibition of STAT3 in human 1205 Lu cells assessed as reduction in p-STAT3(Y705) level at 10 to 20 uM after 1 to 3 hrs by immunoblot analysis; type: cell-based
Homo sapiens [3] = species on record: Homo sapiens; assay: Cytotoxicity against human C81-61 cells harboring active STAT3 assessed as decrease in cell viability up to 20 uM after 48 hrs by MTT assay; type: functional, cell-based
[4] = biological target: Signal transducer and activator of transcription 3 (Homo sapiens) (UniProt P40763); assay: Inhibition of STAT3 in human C8161 cells assessed as reduction in p-STAT3(Y705) level at 10 to 20 uM after 1 to 3 hrs by immunoblot analysis; type: cell-based
Homo sapiens [5] = species on record: Homo sapiens; assay: Cytotoxicity against human C8161 cells harboring active STAT3 assessed as decrease in cell viability up to 20 uM after 48 hrs by MTT assay; type: functional, cell-based
[6] = biological target: Signal transducer and activator of transcription 3 (Mus musculus) (UniProt P42227); assay: Inhibition of STAT3 DNA binding activity in mouse NIH/3T3 nuclear extract preincubated for 30 mins followed by [32P]hSIE addition measured after 30 mins by electrophoretic mobility shift assay
Summary of the method: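 STAT3 DNA-binding was measured by EMSA using nuclear extracts of equal total protein from v-Src-transformed fibroblasts containing activated STAT3. Extracts were preincubated for 30 min with 0–100 μM compound, then incubated with radiolabeled hSIE probe.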

Homo sapiens [7] = species on record: Homo sapiens; assay: Cytotoxicity against human 1205 Lu cells harboring active STAT3 assessed as decrease in cell viability up to 20 uM after 48 hrs by MTT assay; type: functional, cell-based
[8] = biological target: Signal transducer and activator of transcription 3 (Homo sapiens) (UniProt P40763); assay: Inhibition of STAT3 DNA binding activity in human MDA-MB-231 nuclear extract at 10 uM after 1 hr by electrophoretic mobility shift assay
Summary of the method: (§1)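 MDA-MB-231 breast cancer cells were exposed to 10 μM compound for 1, 3 or 24 h. Nuclear extracts of equal total protein were then assayed for STAT3 DNA-binding by EMSA.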

[9] = biological target: Signal transducer and activator of transcription 3 (Homo sapiens) (UniProt P40763); assay: Inhibition of STAT3 in human MDA-MB-231 cells assessed as reduction in p-STAT3(Y705) level at 5 uM after 1 to 24 hrs by immunoblot analysis; type: cell-based
[10] = biological target: Signal transducer and activator of transcription 3 (Homo sapiens) (UniProt P40763); assay: Inhibition of STAT3 DNA binding activity in human MDA-MB-231 nuclear extract at 10 uM after 3 hrs by electrophoretic mobility shift assay; summary of the method: as §1
[11] = biological target: Signal transducer and activator of transcription 3 (Homo sapiens) (UniProt P40763); assay: Inhibition of STAT3 in human UACC-903 cells assessed as reduction in p-STAT3(Y705) level at 10 to 20 uM after 1 to 3 hrs by immunoblot analysis; type: cell-based
[12] = biological target: Signal transducer and activator of transcription 3 (Homo sapiens) (UniProt P40763); assay: Inhibition of STAT3 in human MDA-MB-468 cells assessed as reduction in p-STAT3(Y705) level at 5 uM after 1 to 24 hrs by immunoblot analysis; type: cell-based
[13] = biological target: Signal transducer and activator of transcription 3 (Homo sapiens) (UniProt P40763); assay: Inhibition of STAT3 DNA binding activity in human MDA-MB-231 nuclear extract at 10 uM after 24 hrs by electrophoretic mobility shift assay; summary of the method: as §1
[14] = Cytotoxicity against human AR7119 cells assessed as decrease in cell viability up to 20 uM after 48 hrs by MTT assay; type: cell-based
MCF7 = assay: Cytotoxicity against human MCF7 cells assessed as decrease in cell viability up to 10 uM after 72 hrs by CyQuant dye based assay; type: functional
Summary of the method: (§2)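 Cells were grown in 96-well format and treated once with 0–10 μM compound for 72 h. Viable cells were quantified by CyQuant proliferation assay and plotted as % viability against concentration. Data are mean ± SD of three independent determinations.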

MDA-MB-231 [15] = assay: Cytotoxicity against human MDA-MB-231 cells harboring active STAT3 assessed as decrease in cell viability up to 10 uM after 72 hrs by CyQuant dye based assay; type: functional; summary of the method: as §2
MDA-MB-468 = assay: Cytotoxicity against human MDA-MB-468 cells harboring active STAT3 assessed as decrease in cell viability up to 10 uM after 72 hrs by CyQuant dye based assay; type: functional; summary of the method: as §2
MDA-MB-231 [16] = assay: Cytotoxicity against human MDA-MB-231 cells harboring active STAT3 assessed as decrease in cell viability up to 5 uM after 72 hrs by trypan blue exclusion based phase-contrast microscopy; type: functional

Signal transducer and activator of transcription 3 (Homo sapiens), sequence (P40763 whole entry): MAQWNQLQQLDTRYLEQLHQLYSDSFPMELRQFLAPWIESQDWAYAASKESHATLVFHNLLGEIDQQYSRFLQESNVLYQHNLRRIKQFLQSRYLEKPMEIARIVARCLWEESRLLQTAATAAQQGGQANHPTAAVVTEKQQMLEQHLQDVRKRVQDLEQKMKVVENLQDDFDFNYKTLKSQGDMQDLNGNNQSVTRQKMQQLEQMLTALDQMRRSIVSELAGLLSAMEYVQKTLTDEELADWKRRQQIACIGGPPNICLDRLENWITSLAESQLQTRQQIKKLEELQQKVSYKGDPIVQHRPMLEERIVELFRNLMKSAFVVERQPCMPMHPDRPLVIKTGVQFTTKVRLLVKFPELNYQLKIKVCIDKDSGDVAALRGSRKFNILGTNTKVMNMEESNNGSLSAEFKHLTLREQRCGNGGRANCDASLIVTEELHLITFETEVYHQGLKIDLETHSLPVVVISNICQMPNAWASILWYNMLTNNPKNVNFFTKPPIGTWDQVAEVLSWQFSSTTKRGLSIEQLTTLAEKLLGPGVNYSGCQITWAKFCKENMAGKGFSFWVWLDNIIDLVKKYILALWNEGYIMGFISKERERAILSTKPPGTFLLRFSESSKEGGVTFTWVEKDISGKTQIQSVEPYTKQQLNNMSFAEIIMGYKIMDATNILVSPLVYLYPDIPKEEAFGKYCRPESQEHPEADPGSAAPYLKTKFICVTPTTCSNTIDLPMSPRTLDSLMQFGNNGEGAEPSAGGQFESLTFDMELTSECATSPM
Signal transducer and activator of transcription 3 (Mus musculus), sequence (P42227 whole entry): as the sequence (P40763 whole entry) above, with E760D counted along it

Row | inhibition [1] | inhibition [2] | inhibition [4] | inhibition [6] | inhibition [8] | p-STAT3(Y705) reduction (qualitative call) [9] | inhibition [10] | inhibition [11] | inhibition [12] | inhibition [13] | Structure (SMILES) | Activity (Homo sapiens [3]) | Activity (Homo sapiens [5]) | Activity (Homo sapiens [7]) | Activity [14] | Activity (MCF7) | Activity (MDA-MB-231 [15]) | Activity (MDA-MB-468) | Activity (MDA-MB-231 [16])
1 | Active | Active | Active | Active | inactive | Active | Active | Active | Active | inactive | C[C@H](C(=O)N(Cc1ccc(C2CCCCC2)cc1)c1ccc(C(=O)O)c(O)c1)N(C)S(=O)(=O)c1c(F)c(F)c(F)c(F)c1F [listing 1 of 2 here] | Active | Active | Active | – | – | – | – | –
2 | – | – | – | – | – | – | – | – | – | – | C[C@H](C(=O)N(Cc1ccc(C2CCCCC2)cc1)c1ccc(C(=O)O)c(O)c1)N(C)S(=O)(=O)c1c(F)c(F)c(F)c(F)c1F [listing 2 of 2 here] | – | – | – | Non-Toxic | – | – | – | –
3 | – | – | – | – | – | Active | – | – | Active | – | C[C@H](C(=O)N(Cc1ccc(C2CCCCC2)cc1)c1ccc(C(=O)O)cc1F)N(C)S(=O)(=O)c1c(F)c(F)c(F)c(F)c1F | – | – | – | – | inactive | Active | Active | Active
